Laboratory results from the EternaBench riboswitch data.

Test system: MS2 coat protein
Assay: apparent Kd, MS2 coat protein; higher = weaker binding; RNA-MaP array; FMN 200 µM where present
Summary of the method: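 Stalled E. coli RNA polymerase produced the designs on Illumina sequencing-chip clusters. SNAP-549-labelled MS2 coat protein was added from 0.7 or 1.5 nM, doubling to 3 µM, without and then with constant ligand, in 100 mM Tris-HCl pH 7.5, 80 mM KCl, 4 mM MgCl2, BSA, DTT, yeast tRNA and Tween-20. The apparent Kd is the median of filtered per-cluster fits of green signal normalised to red-channel RNA signal and control-cluster median Fmax.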

[1] = designed as: OFF switch for flavin mononucleotide, no ligand
[2] = ligand present: flavin mononucleotide, designed as: OFF switch for flavin mononucleotide
[3] = designed as: ON switch for flavin mononucleotide, no ligand
[4] = ligand present: flavin mononucleotide, designed as: ON switch for flavin mononucleotide

## CUGUGACGGUGCGCAUGUGGACGGAGAAGGCAGACAUGAGGAUCACCCAUGUGAGCCUGCUAUUCUGAGGAUAUCCGUUCGCAC
[1]
  apparent Kd: 31.8 nM
[2]
  apparent Kd: 192 nM

## CUGUUAUAGGUCCAGAAUUACAACAUGAGGAUCACCCAUGUGCAGGAUAUCGGGAUAAUAAACGACGAGAAGGGCAUAGUCACG
[1]
  apparent Kd: 16.9 nM
[2]
  apparent Kd: 24.5 nM

## CUGUUAUAGGUCCAGAAUUACAACAUGAGGAUCACCCAUGUGCAGGAUAUCGGGUUAAUAAACGACGAGAAGGGCAUAGUCACG
[1]
  apparent Kd: 35.6 nM
[2]
  apparent Kd: 104 nM

## CUUACACAUGAGGAUCACCCAUGUGAGGAUAUGCGUACGUUGUCCGUAGGCGACGUGCGCAGAAGGCGCUUGGU
[1]
  apparent Kd: 61.6 nM
[2]
  apparent Kd: 62 nM

## CUUAUGUGAGGAUAUGUACAGAAAAAACUGGGUGUAACUGUACAGAAGGCACAUGAGGAUCACCCAUGUGCAUU
[1]
  apparent Kd: 59.9 nM
[2]
  apparent Kd: 57.1 nM

## CUUCAGUCAGGAUAUGUUAAUCUCGCCACUCGGCGAGCCGGACAGAAGGGACAUGAGGAUCACCCAUGUUAAAA
[1]
  apparent Kd: 37.6 nM
[2]
  apparent Kd: 22.2 nM

## CUUCGACAUGAGGAUCACCCAUGUCAGGAUAUUGUGUAUCGGGUUUUUUACGGAAAGGCAAGAAGGGAUGUGUG
[1]
  apparent Kd: 29.7 nM
[2]
  apparent Kd: 24.8 nM

## CUUUAACUACAAUUACAUGAGGAUCACCCAUGUUUUGGGAUGCAGGAUAUGUGGUAUAUUAAUUAACAGAAGGGCAAUAAUUAA
[3]
  apparent Kd: 40.7 nM
[4]
  apparent Kd: 38.9 nM

## CUUUCGUGAGGAUAUCAGUAGUAAAUAAAUAAAAUUACUACUGAGAAGGCACAUGAGGAUCACCCAUGUUCCUU
[1]
  apparent Kd: 11.8 nM
[2]
  apparent Kd: 18.5 nM

## CUUUCGUGAGGAUAUGUGGCUUCGAUCGUGAGAUCGAAGCUACAGAAGGCACAUGAGGAUCACCCAUGUUCCUC
[1]
  apparent Kd: 38.5 nM
[2]
  apparent Kd: 544 nM

## CUUUUGUGAGGAUAUCAGUAGUAAAAUAAUAAAAUAACUACUGAGAAGGCACAUGAGGAUCACCCAUGUUCCUC
[1]
  apparent Kd: 32.5 nM
[2]
  apparent Kd: 161 nM

## CUUUUGUGAGGAUAUCAGUAGUAAAUAAAUUAAAUUACUACUGAGAAGGCACAUGAGGAUCACCCAUGUUCCUC
[1]
  apparent Kd: 38.3 nM
[2]
  apparent Kd: 249 nM

## CUUUUGUGAGGAUAUCAGUAGUAAAUAAUUAAAAUUACUACUGAGAAGGCACAUGAGGAUCACCCAUGUUCCUC
[1]
  apparent Kd: 42.2 nM
[2]
  apparent Kd: 284 nM

## CUUUUGUGAGGAUAUCAGUAGUAGAACAAUAGUACUACUACUGAGAAGGCACAUGAGGAUCACCCAUGUUCCUC
[1]
  apparent Kd: 62.5 nM
[2]
  apparent Kd: 455 nM

## CUUUUGUGAGGAUAUCAGUAGUAGAACAAUAGUACUACUACUGAGAAGGCACAUGAGGAUCACCCAUGUUCCUU
[1]
  apparent Kd: 16 nM
[2]
  apparent Kd: 35.6 nM

## CUUUUGUGAGGAUAUCAGUAGUAGAACAAUAGUACUACUACUGAGAAGGCACAUGAGGAUCACCCAUGUUCUUC
[1]
  apparent Kd: 33.5 nM
[2]
  apparent Kd: 118 nM

## CUUUUGUGAGGAUAUUAGUAGUAAAAAAAUAAAAUUACUACUGAGAAGGCACAUGAGGAUCACCCAUGUUCUUC
[1]
  apparent Kd: 19 nM
[2]
  apparent Kd: 98.1 nM

## CUUUUGUGAGGAUAUUAGUAGUAAAUAAAUAAUAUUACUACUGAGAAGGCACAUGAGGAUCACCCAUGUUCCUC
[1]
  apparent Kd: 37 nM
[2]
  apparent Kd: 302 nM

## CUUUUGUGAGGAUAUUAGUAGUAAAUAAAUAUAAUUACUACUGAGAAGGCACAUGAGGAUCACCCAUGUUCCUC
[1]
  apparent Kd: 34.1 nM
[2]
  apparent Kd: 186 nM

## CUUUUGUGAGGAUAUUCGUAGUAAAUGAAUAAAAUUAUUACGGAGAAGGCACAUGAGGAUCACCCAUGUUCCUC
[1]
  apparent Kd: 42.2 nM
[2]
  apparent Kd: 343 nM

## CUUUUGUGAGGAUAUUCGUAGUAGGGUCAUGGUACUAUUACGGAGAAGGCACAUGAGGAUCACCCAUGUUCCUU
[1]
  apparent Kd: 15.4 nM
[2]
  apparent Kd: 45.1 nM

## CUUUUGUGAGGAUAUUGGUAGUAAAUAAAUAAAAUUACUACUGAGAAGGCACAUGAGGAUCACCCAUGUUCCUC
[1]
  apparent Kd: 31.2 nM
[2]
  apparent Kd: 221 nM

## CUUUUUUUUGUGAGGAUAUACUGUUAUUAAAGUUAGUAGAAGGUACAUGAGGAUCACCCAUGUUAAUUACUUUA
[1]
  apparent Kd: 14.2 nM
[2]
  apparent Kd: 13.8 nM

## GAAAAGGUAGGAUAUACGAAAAAAAAGGGUAGAAAAAAUACACAUGAGGAUCACCCAUGUAGAAGGACCAAAAG
[1]
  apparent Kd: 31.5 nM
[2]
  apparent Kd: 130 nM

## GAAAGGGCAGGAUAUGCAGAGAGAGAGAGAGAGAGAAAAAAACAUGAGGAUCACCCAUGUAGAAGGGCCGAAAG
[1]
  apparent Kd: 34.8 nM
[2]
  apparent Kd: 39.1 nM

## GAAGCAUGCAAUAACAUGAGGAUCACCCAUGUGAAAACACGUGAGGAUAUUGAUCUGAAGAAGAUCGAGAAGGCACCGUGCUAA
[3]
  apparent Kd: 13.4 nM
[4]
  apparent Kd: 9.92 nM

## GAAUAGGCAGGAUAUACAUGAGGAUCACCCAUGUGCCGGCGAAAGGUACGUUCGAAAGGUAGAAGGGCCUAAAC
[1]
  apparent Kd: 78.6 nM
[2]
  apparent Kd: 288 nM

## GAAUUCGCAUGAGGAUAUGCACUCAUUUCAUGUGCAGAAGGUAUAUCAUUAGACAUGAGGAUCACCCAUGUAUUGGUCAUUAAC
[3]
  apparent Kd: 15.2 nM
[4]
  apparent Kd: 14 nM

## GAAUUCGCAUGAGGAUAUGCUCCCGUUUCGGGAGCAGAAGGCAUGUCAUAAGACAUGAGGAUCACCCAUGUAGUUAAGAUUGAA
[3]
  apparent Kd: 196 nM
[4]
  apparent Kd: 11.3 nM

## GACAUACAUGAGGAUCACCCAUGUUCAGACGGGCAAGGAUAUGUGUGGAAACCAUACUAUACAGAAGGUGUCUGUC
[3]
  apparent Kd: 26.5 nM
[4]
  apparent Kd: 17.6 nM

## GACAUGAGGAUCACCCAUGUCCAACCAGAAGGCCAGAAACCAGGCCCUUGUAUCGGGCUUGGGAUGGAGGAUAUGGGCGCCGAA
[3]
  apparent Kd: 61.4 nM
[4]
  apparent Kd: 31.6 nM

## GACAUGAGGAUCACCCAUGUCCAUGCAAGAGUAGUUGAGACCAGAAGGACCGUGCGGAGCGCAGGGUAGGAUAUGGAGCCCUCA
[3]
  apparent Kd: 32.4 nM
[4]
  apparent Kd: 9.46 nM

## GACCCAAAUGAGAAGGUGUGUAUAAAUUAUGUACAAGGAUAUCGGUCGAGCGUGUUGACAUGAGGAUCACCCAUGUUGUGGGUU
[3]
  apparent Kd: 139 nM
[4]
  apparent Kd: 56.2 nM

## GACGGUGAUGUAGGAUAUACGCUGGAAUACAGCGUAGAAGGACAUGAGGAUCACCCAUGUAAAGUGUCUCCGAAUAACACCGUC
[1]
  apparent Kd: 35.3 nM
[2]
  apparent Kd: 68.6 nM

## GACUACGAGGGAGGAUAUCCUCAUUAAUUUGGUGGAGAAGGCCCUCUACAUGAGGAUCACCCAUGUAUCGCUAUAGUCAGACAU
[3]
  apparent Kd: 9.92 nM
[4]
  apparent Kd: 6.95 nM

## GACUCGAAUGUAGGAUAUGCUGAGGAAUACUCAGCAGAAGGACAUGAGGAUCACCCAUGUCAAUGAGUGAAUAAUAAACGAGUC
[1]
  apparent Kd: 29.2 nM
[2]
  apparent Kd: 224 nM

## GACUGAUUGUAGAAGGUACUUGACUAUAUAUUUUAUUCAUAUAGACAUGAGGAUCACCCAUGUAGUAAGGAUAUACUUUUAACA
[3]
  apparent Kd: 9.31 nM
[4]
  apparent Kd: 6 nM

## GACUGGGCAGGAUAUACAUGAGGAUCACCCAUGUGUCUGCGUCAGGCACGUGUAGACGGUAGAAGGGCCUACAC
[1]
  apparent Kd: 11.6 nM
[2]
  apparent Kd: 13.6 nM

## GACUUGCGCACAGGAUAUCCACAGAGCGGACGUGGAGAAGGGUGACAUGAGGAUCACCCAUGUACGUAAGUCUGGAUCACUUCC
[3]
  apparent Kd: 29.4 nM
[4]
  apparent Kd: 26.1 nM

## GAGAAGUCAGGAUAUCCAUGGCGGCACUUGCGUGGUGGCGUGGAGAAGGGACAUGAGGAUCACCCAUGUAAAGA
[1]
  apparent Kd: 52.7 nM
[2]
  apparent Kd: 36.8 nM

## GAGAAGUCAGGAUAUCCAUGGCGGCACUUGCGUGGUGGCGUGGAGAAGGGACAUGAGGAUCACCCAUGUAAAGG
[1]
  apparent Kd: 165 nM
[2]
  apparent Kd: 157 nM

## GAGAAGUCAGGAUAUGCAUGGCGGGACUUGCGUCGUGGCGUGCAGAAGGGACAUGAGGAUCACCCAUGUAAAGG
[1]
  apparent Kd: 143 nM
[2]
  apparent Kd: 265 nM

## GAGAAGUCAGGAUAUGCUGCUCGUCACUUGCGUGAUGAGUAGCAGAAGGGACAUGAGGAUCACCCAUGUAAAGA
[1]
  apparent Kd: 51.2 nM
[2]
  apparent Kd: 64.5 nM

## GAGCGAAAGCUCAAUGUCGAUAGCAGAAGGACAUGCAAUAACAUGAAAACAUGAGGAUCACCCAUGUAGGAUAUGCUAUCGACU
[1]
  apparent Kd: 6.65 nM
[2]
  apparent Kd: 44.5 nM

## GAGCGGCGUACAGGAUAUCCUACAUGAGGAUCACCCAUGUCACAUUUACACGAGAACGUGUACGAGGAGAAGGGUGGGUUCGUG
[3]
  apparent Kd: 287 nM
[4]
  apparent Kd: 588 nM

## GAGCUCGAUGAGAAGGGUUACAUGAGGAUCACCCAUGUCGACCUUGGCGUAACAGGAUAUCAUCGGGCUCAGUGCGUUGACACA
[1]
  apparent Kd: 29.2 nM
[2]
  apparent Kd: 171 nM

## GAGGAACAUGAGGAUCACCCAUGUGAGGAUAUGCAUAGUGAGCUAGUAGACGUUUAUUGCAGAAGGUACACUGA
[1]
  apparent Kd: 31.4 nM
[2]
  apparent Kd: 23.6 nM

## GAGUAGUCAAAAGGAUAUUGAUUAUUGUAGGAUCAAGAAGGUUUUAACAUGAGGAUCACCCAUGUAGGACUAUUCCUGUGUAUC
[3]
  apparent Kd: 16.6 nM
[4]
  apparent Kd: 12.2 nM

## GAGUCUCUAUUAGAACCGAUACGAACAUGAGGAUCACCCAUGUAGGAUAUGCUAAAAGUUGUGUUGCAGAAGGACAUUUAAUGC
[1]
  apparent Kd: 11.2 nM
[2]
  apparent Kd: 10.9 nM

## GAGUGACAUGAGGAUCACCCAUGUGAGGAUAUCGGACGGACCUAGUUAACUUCCGCCGCGAGAAGGCACAUCGG
[1]
  apparent Kd: 98.7 nM
[2]
  apparent Kd: 33.8 nM

## GAGUGACAUGAGGAUCACCCAUGUGAGGAUAUCGGACGGACCUUGUUGGCUUCCGCCGCGAGAAGGCACAUCGG
[1]
  apparent Kd: 201 nM
[2]
  apparent Kd: 45 nM

## GAGUGCUGAGGAUAUACAUGAGGAUCACCCAUGUGCUUCAGCUAGGAGACUAGCAUUGGUAGAAGGCAGUACUC
[1]
  apparent Kd: 11.2 nM
[2]
  apparent Kd: 46 nM

## GAGUGGUGGAGAGGAUAUACAUUGUUAUUCACUGUAGAAGGUUCUAACAUGAGGAUCACCCAUGUAGGACUAUUCCUGAGUUUU
[3]
  apparent Kd: 12.4 nM
[4]
  apparent Kd: 9.82 nM

## GAUAAUAUAGGAUAUACAUGAGGAUCACCCAUGUCCCGAUAUUAGGAGGACCUCCUCGGUAGAAGGAUAUGUGC
[1]
  apparent Kd: 129 nM
[2]
  apparent Kd: 131 nM

## GAUAGGACAGAGAAGGACAUAGCUAGAGAUACUAGCAUAAGAACUUUCACAUGAGGAUCACCCAUGUAGGAUAUCUGUCCUAUC
[1]
  apparent Kd: 4.96 nM
[2]
  apparent Kd: 5.53 nM

## GAUAGGACAGAGAAGGACGUAGCUAGAGAUACUAGCAUUAAGUCCUCAACAUGAGGAUCACCCAUGUAGGAUAUCUGUCCUAUC
[1]
  apparent Kd: 6.23 nM
[2]
  apparent Kd: 6.71 nM
